# Assay results from ChEMBL document CHEMBL4689842, “EUbOPEN Chemogenomics Library wave 1” (2021).
# Columns and labels:
# Type in all cases: toxicity, cell-based
# HEK-293T = assay: Incucyte cell viability with HEK293T; settings: human, 10 µM, compound concentration 10 uM; further: filed as whole numbers so only -1 and 0 and 1 occur
# U2OS [1] = assay: Incucyte cell viability with U2OS; settings: human, 10 µM, compound concentration 10 uM; further: filed as whole numbers so only -1 and 0 and 1 occur
# U2OS [2] = assay: Multiplex assay against U2OS; settings: human
# Outline: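 Per cents of healthy-nucleus cells form the tubulin, mitochondrial-mass and membrane-permeability phenotype values. Live cells were stained at seeding with Hoechst33342, BioTracker Green Microtubule Cytoskeleton Dye, MitoTracker Red and Annexin V Alexa Fluor 680. After compound addition they were imaged on a CQ1 microscope at 37°C and 5% CO2, and CellPathfinder machine-learning gating split them into Hoechst high-intensity objects or normal cells, normal cells into healthy, pyknosed or fragmented nuclei, and pyknosed cells into mitotic or apoptotic.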
# Fibroblast = assay: Incucyte cell viability with human fibroblast; settings: 10 µM, compound concentration 10 uM; further: filed as whole numbers so only -1 and 0 and 1 occur
# [3] = 0 h, replicate number 1, timepoint 0 hours
# [4] = 6 h, replicate number 1, timepoint 6 hours
# [5] = 12 h, replicate number 1, timepoint 12 hours
# [6] = 18 h, replicate number 1, timepoint 18 hours
# [7] = 24 h, replicate number 1, timepoint 24 hours
# [8] = 24 h, replicate number 2, timepoint 24 hours
# [9] = 12 h, 1 µM, compound concentration 1 uM, replicate 1
# [10] = 12 h, 1 µM, compound concentration 1 uM, replicate 2
# [11] = 12 h, 10 µM, compound concentration 10 uM, replicate 1
# [12] = 12 h, 10 µM, compound concentration 10 uM, replicate 2
# [13] = 24 h, 1 µM, compound concentration 1 uM, replicate 1
# [14] = 24 h, 1 µM, compound concentration 1 uM, replicate 2
# [15] = 24 h, 10 µM, compound concentration 10 uM, replicate 1
# [16] = 24 h, 10 µM, compound concentration 10 uM, replicate 2
smiles,measurement,setting,value
Cc1c(Nc2ccc(S(=O)(=O)N3CCN(C)CC3)cc2F)nc2ccc(Nc3cnn(C4CC4)c3)cn2c1=O,Growth Rate,HEK-293T; [3],1
same,Growth Rate,HEK-293T; [4],0
same,Growth Rate,HEK-293T; [5],0
same,Growth Rate,HEK-293T; [6],0
same,Growth Rate,HEK-293T; [7],0
same,Growth Rate,U2OS [1]; [3],0
same,Growth Rate,U2OS [1]; [4],0
same,Growth Rate,"U2OS [1]; 6 h, replicate number 2, timepoint 6 hours",1
same,Growth Rate,U2OS [1]; [5],0
same,Growth Rate,"U2OS [1]; 12 h, replicate number 2, timepoint 12 hours",1
same,Growth Rate,U2OS [1]; [6],0
same,Growth Rate,"U2OS [1]; 18 h, replicate number 2, timepoint 18 hours",1
same,Growth Rate,U2OS [1]; [7],0
same,Growth Rate,U2OS [1]; [8],1
same,Population Apoptotic (%),U2OS [2]; [9],50%
same,Population Fragmented Nuclei (%),U2OS [2]; [9],7%
same,Population Healthy Nuclei (%),U2OS [2]; [9],81%
same,Population Hoechst High Intensity Objects (%),U2OS [2]; [9],3%
same,Population Membrane Permeable-Phenotype (%),U2OS [2]; [9],58%
same,Population Mitochondria Different-Phenotype (%),U2OS [2]; [9],9%
same,Population Mitotic Cells (%),U2OS [2]; [9],50%
same,Population Normal (%),U2OS [2]; [9],96%
same,Population Pyknosed Nuclei (%),U2OS [2]; [9],11%
same,Population Tubulin-Different-Phenotype (%),U2OS [2]; [9],53%
same,Total Cell Count,U2OS [2]; [9],194
same,Population Apoptotic (%),U2OS [2]; [10],0%
same,Population Fragmented Nuclei (%),U2OS [2]; [10],3%
same,Population Healthy Nuclei (%),U2OS [2]; [10],93%
same,Population Hoechst High Intensity Objects (%),U2OS [2]; [10],6%
same,Population Membrane Permeable-Phenotype (%),U2OS [2]; [10],40%
same,Population Mitochondria Different-Phenotype (%),U2OS [2]; [10],18%
same,Population Mitotic Cells (%),U2OS [2]; [10],100%
same,Population Normal (%),U2OS [2]; [10],93%
same,Population Pyknosed Nuclei (%),U2OS [2]; [10],3%
same,Population Tubulin-Different-Phenotype (%),U2OS [2]; [10],34%
same,Total Cell Count,U2OS [2]; [10],124
same,Population Apoptotic (%),U2OS [2]; [11],27%
same,Population Fragmented Nuclei (%),U2OS [2]; [11],2%
same,Population Healthy Nuclei (%),U2OS [2]; [11],91%
same,Population Hoechst High Intensity Objects (%),U2OS [2]; [11],3%
same,Population Membrane Permeable-Phenotype (%),U2OS [2]; [11],7%
same,Population Mitochondria Different-Phenotype (%),U2OS [2]; [11],21%
same,Population Mitotic Cells (%),U2OS [2]; [11],72%
same,Population Normal (%),U2OS [2]; [11],96%
same,Population Pyknosed Nuclei (%),U2OS [2]; [11],5%
same,Total Cell Count,U2OS [2]; [11],459
same,Population Apoptotic (%),U2OS [2]; [12],37%
same,Population Fragmented Nuclei (%),U2OS [2]; [12],9%
same,Population Healthy Nuclei (%),U2OS [2]; [12],82%
same,Population Hoechst High Intensity Objects (%),U2OS [2]; [12],15%
same,Population Membrane Permeable-Phenotype (%),U2OS [2]; [12],9%
same,Population Mitochondria Different-Phenotype (%),U2OS [2]; [12],32%
same,Population Mitotic Cells (%),U2OS [2]; [12],62%
same,Population Normal (%),U2OS [2]; [12],84%
same,Population Pyknosed Nuclei (%),U2OS [2]; [12],7%
same,Population Tubulin-Different-Phenotype (%),U2OS [2]; [12],20%
same,Total Cell Count,U2OS [2]; [12],603
same,Population Apoptotic (%),U2OS [2]; [13],50%
same,Population Fragmented Nuclei (%),U2OS [2]; [13],10%
same,Population Healthy Nuclei (%),U2OS [2]; [13],80%
same,Population Hoechst High Intensity Objects (%),U2OS [2]; [13],1%
same,Population Membrane Permeable-Phenotype (%),U2OS [2]; [13],37%
same,Population Mitochondria Different-Phenotype (%),U2OS [2]; [13],15%
same,Population Mitotic Cells (%),U2OS [2]; [13],50%
same,Population Normal (%),U2OS [2]; [13],98%
same,Population Pyknosed Nuclei (%),U2OS [2]; [13],9%
same,Population Tubulin-Different-Phenotype (%),U2OS [2]; [13],33%
same,Total Cell Count,U2OS [2]; [13],275
same,Population Apoptotic (%),U2OS [2]; [14],42%
same,Population Fragmented Nuclei (%),U2OS [2]; [14],6%
same,Population Healthy Nuclei (%),U2OS [2]; [14],87%
same,Population Hoechst High Intensity Objects (%),U2OS [2]; [14],5%
same,Population Membrane Permeable-Phenotype (%),U2OS [2]; [14],19%
same,Population Mitochondria Different-Phenotype (%),U2OS [2]; [14],10%
same,Population Mitotic Cells (%),U2OS [2]; [14],57%
same,Population Normal (%),U2OS [2]; [14],94%
same,Population Pyknosed Nuclei (%),U2OS [2]; [14],6%
same,Population Tubulin-Different-Phenotype (%),U2OS [2]; [14],19%
same,Total Cell Count,U2OS [2]; [14],152
same,Population Apoptotic (%),U2OS [2]; [15],50%
same,Population Fragmented Nuclei (%),U2OS [2]; [15],3%
same,Population Healthy Nuclei (%),U2OS [2]; [15],91%
same,Population Hoechst High Intensity Objects (%),U2OS [2]; [15],2%
same,Population Membrane Permeable-Phenotype (%),U2OS [2]; [15],5%
same,Population Mitochondria Different-Phenotype (%),U2OS [2]; [15],15%
same,Population Mitotic Cells (%),U2OS [2]; [15],50%
same,Population Normal (%),U2OS [2]; [15],97%
same,Population Pyknosed Nuclei (%),U2OS [2]; [15],5%
same,Population Tubulin-Different-Phenotype (%),U2OS [2]; [15],26%
same,Total Cell Count,U2OS [2]; [15],480
same,Population Apoptotic (%),U2OS [2]; [16],30%
same,Population Fragmented Nuclei (%),U2OS [2]; [16],5%
same,Population Healthy Nuclei (%),U2OS [2]; [16],85%
same,Population Hoechst High Intensity Objects (%),U2OS [2]; [16],11%
same,Population Membrane Permeable-Phenotype (%),U2OS [2]; [16],10%
same,Population Mitochondria Different-Phenotype (%),U2OS [2]; [16],26%
same,Population Mitotic Cells (%),U2OS [2]; [16],69%
same,Population Normal (%),U2OS [2]; [16],88%
same,Population Pyknosed Nuclei (%),U2OS [2]; [16],9%
same,Population Tubulin-Different-Phenotype (%),U2OS [2]; [16],20%
same,Total Cell Count,U2OS [2]; [16],644
same,Growth Rate,"Fibroblast; 0 h, replicate number 2, timepoint 0 hours",0
same,Growth Rate,Fibroblast; [4],0
same,Growth Rate,Fibroblast; [5],0
same,Growth Rate,Fibroblast; [6],0
same,Growth Rate,Fibroblast; [7],0
same,Growth Rate,Fibroblast; [8],1
